The source of these data is PubChem BioAssay.

In general, inhibition refers to the change of the read-out against control, counted positive when it falls.

Assay [1] in a line: inhibitors of TNFa-induced NFkB p65 translocation, primary screen, imaging, HUVEC, MLSMR starter and 10KST1 sets (AID 438;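 active = inhibition above 20% together with a positive visual image hit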;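 note: compound added about 3h40 before a 20 min TNFalpha stimulation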;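 for inhibition: signal is the nuclear over cytoplasmic p65 intensity ratio per well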). The conditions noted are these: HUVEC TNFa-induced p65 nuclear translocation; cell count: measured here: nuclei count (cytotoxicity indicator), at 2.08 µM; inhibition: at 2 µM, stronger effect = higher value, 0% TNFa-plus-vehicle, 100% no-TNFa wells.
The nature of assay [2]: reduction of polyQ htt aggregates in cells – imaging, exon1htt(103Q)mCFP cells, high-content imaging, primary screen (AID 483;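 active = visual image review flags a hit and inhibition of aggregation exceeds 20%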;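 note: compound exposure lasted 3 days before fixation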;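 for nuclei count: percent of the per-plate median nuclei count of sample wells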). Particulars: exon1htt(103Q)mCFP cell line, aggregate imaging, at 2 µM; inhibition of aggregation: stronger effect = higher value; nuclei count: measured here: cell count, toxicity.
Assay [3] is described as follows: endothelial E-selectin expression blockers – imaging, HUVEC, immunofluorescence, MLSMR starter and 10KST1 sets, primary screen (AID 487;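 active = visually confirmed hit in the image check and inhibition above 20%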;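 for inhibition: signal is fraction of cell area covered by stained E-selectin grains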;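 for nuclei count: 100% = median nuclei count of all wells on the same plate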). Particulars: HUVEC TNFalpha-induced E-selectin immunofluorescence imaging, at 2 µM; inhibition: stronger effect = higher value; nuclei count: measured here: cell number, toxicity.
In assay [4] the target is Voltage-gated potassium channel subunit beta-2 (Rattus norvegicus) (UniProt P62483). The experiment in a line: inhibitors of rat Kvbeta2 reductase activity – biochemical, NADPH fluorescence, primary screen (AID 622;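 active = fluorescence slope higher than the sample average by over 3 SD, cut at about -0.22 in these data, passing the limit was not always enough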;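 note: slope of raw intensity against log time taken from 70 to 1610 s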). The conditions noted are these: recombinant KvBeta, 4-cyanobenzaldehyde reduction, at 10 µM, stronger effect = higher value.
For assay [5] the target is unchanged. The experiment in a line: enhancers of rat Kvbeta2 NADPH turnover – biochemical, NADPH fluorescence, primary screen (AID 623;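 active = NADPH fluorescence slope more negative than the mean of all samples by about 3 SD, 99.7% confidence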;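 note: fluorescence intensity change per second fitted from 20 to 320 s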). The conditions noted are these: Recombinant KvBeta, NADPH fluorescence decrease slope, 10 min; at 10 µM; stronger effect = lower value.
Assay [6] deals with Muscarinic acetylcholine receptor M4 (Homo sapiens) (UniProt P08173). The experiment in a line: M4-linked GIRK flux change, two-sided – cell-based, HEK293 M4/GIRK, thallium flux, BTC-AM, M4 allosteric agonist project, primary screen (AID 625).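 Note: thallium influx through GIRK channels coupled to M4 in HEK293 cells with BTC-AM dye.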 The conditions noted are these: at 10 µM, actives lie on both sides. The method, boiled down: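 Material: M4/GIRK1/GIRK2 stable HEK293 cell line. Medium: pH 7.3 thallium assay buffer. Dosing: single compound concentration, 10 µM final. Schedule: 1 h dye loading, 2 min kinetic read. Measured by: kinetic fluorescence with BTC-AM dye. Read-out: post-addition slope, 15–24 s, of baseline-normalized fluorescence. Benchmarks: carbachol and DMSO controls.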

Assay [7] in a line: blockers of RIG-like receptor reporter activation – cell-based, Sendai virus stimulus, luciferase, 10K MLSCN set, TLR/RLR signaling modifier project, primary screen (AID 602276;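 active = inhibition at or above 50% at 10 µM; inactive = inhibition below 50%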;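 note: firefly luciferase from ISG56 promoter only with Renilla not read in this screen; 0% = Sendai virus plus DMSO and 100% = medium plus DMSO without virus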). The conditions noted are these: HEK293 RL24 IRF3 luciferase reporter, at 10 µM, stronger effect = higher value. Background: In a reporter assay the amount or activity of a reporter protein is the signal.
Assay [8] can be described thus: TLR3 IRF3 reporter activation blockers – cell-based, poly I:C stimulus, luciferase, 10K MLSCN set, primary screen (AID 602277;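 active = inhibition of the reporter signal at or above 50%; inactive = inhibition below 50%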). The conditions noted are these: HEK293-TLR3 RL24 IRF3 luciferase reporter, at 10 µM, stronger effect = higher value.

The structures appear in SMILES notation. The source made the active and inactive calls.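 Rule for the calls, unless noted: active = fluorescence slope after compound addition differing from the mean of all tested samples at 99.7% confidence, mostly higher but some lower; inactive = the rest.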

Sequence of Muscarinic acetylcholine receptor M4 (Homo sapiens) (P08173 whole entry, looked up): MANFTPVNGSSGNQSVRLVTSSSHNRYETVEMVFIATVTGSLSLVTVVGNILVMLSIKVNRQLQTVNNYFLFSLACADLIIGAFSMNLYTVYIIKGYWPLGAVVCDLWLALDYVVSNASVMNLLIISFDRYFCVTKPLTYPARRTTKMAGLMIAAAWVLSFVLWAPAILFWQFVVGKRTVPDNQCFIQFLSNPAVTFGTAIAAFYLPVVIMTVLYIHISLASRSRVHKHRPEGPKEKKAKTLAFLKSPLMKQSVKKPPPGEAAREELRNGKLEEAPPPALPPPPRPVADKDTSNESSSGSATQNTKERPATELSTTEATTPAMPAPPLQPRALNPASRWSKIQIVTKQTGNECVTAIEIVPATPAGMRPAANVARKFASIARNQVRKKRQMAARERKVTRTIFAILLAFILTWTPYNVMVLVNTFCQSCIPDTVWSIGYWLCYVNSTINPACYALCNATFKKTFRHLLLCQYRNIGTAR
Sequence of Voltage-gated potassium channel subunit beta-2 (Rattus norvegicus) (P62483 whole entry, looked up): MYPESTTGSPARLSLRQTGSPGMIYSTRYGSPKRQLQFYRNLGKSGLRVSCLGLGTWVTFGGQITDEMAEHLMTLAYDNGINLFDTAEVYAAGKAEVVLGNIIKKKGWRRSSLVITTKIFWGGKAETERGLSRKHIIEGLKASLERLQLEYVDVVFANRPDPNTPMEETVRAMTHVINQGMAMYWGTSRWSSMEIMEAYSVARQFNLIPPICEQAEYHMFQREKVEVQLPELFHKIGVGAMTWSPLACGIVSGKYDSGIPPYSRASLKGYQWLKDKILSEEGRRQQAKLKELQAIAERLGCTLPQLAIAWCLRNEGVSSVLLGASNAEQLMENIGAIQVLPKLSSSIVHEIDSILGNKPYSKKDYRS

For the compound `O=C(c1cccc(Cl)c1)N1CCN(Cc2ccncc2)CC1`, the cell count in assay [1] was 702. Besides, the inhibition was 3.1% (inactive) in assay [1], -87.8% (inactive) in assay [3], 3.71% (inactive) in assay [7] and 7.08% (inactive) in assay [8]. Moreover, in assay [2], the inhibition of aggregation is 1.7% (inactive). Also, the nuclei count in assay [2] amounted to 106%; in assay [3] it was 109%. In addition, the fluorescence slope in assay [4] was -0.537 (inactive); in assay [6], 0.00543 (inactive). Also, the NADPH fluorescence slope in assay [5] is 0.000145 (inactive).

Turning to `CC(Sc1nnnn1-c1ccccc1)C(=O)Nc1ccc(Cl)cn1` (centres undefined), in assay [1], the cell count came out at 570. The inhibition in assay [1] was -12.8% (inactive); in assay [3], -139% (inactive); in assay [7] it was 16% (inactive); in assay [8] it was 19.9% (inactive). The inhibition of aggregation in assay [2] is -5.6% (inactive). Besides, the nuclei count in assay [2] turned out to be 108%; in assay [3], 131%. The fluorescence slope was -0.426 (inactive) in assay [4] and 0.00566 (inactive) in assay [6]. Further, in assay [5], the NADPH fluorescence slope was 2.6e-05 (inactive).

As for `COc1ccc(N2CCN(c3ncnc4c3cnn4-c3ccc(C)cc3C)CC2)cc1`, in assay [1], the cell count amounted to 683. For the same compound, the inhibition in assay [1] was -10.9% (inactive); in assay [3], -33.1% (inactive); in assay [7], 5.2% (inactive); in assay [8], -20.2% (inactive). For the same compound, the inhibition of aggregation in assay [2] is -20.3% (inactive). The nuclei count in assay [2] stood at 117%; in assay [3], 98%. In addition, the results for the fluorescence slope in assay [4] and in assay [6] were -0.558 (inactive) and 0.00551 (inactive), respectively. Besides, in assay [5], the NADPH fluorescence slope was -4.3e-05 (inactive).

Take `CC(OC1=CC(=O)CCC1)C(=O)c1ccccc1` (centres undefined): the cell count in assay [1] is 370. Further, the inhibition in assay [1] was 10.4% (inactive); in assay [3], 24.1% (inactive); in assay [7] it was 14.1% (inactive); in assay [8], 18.3% (inactive). Also, the inhibition of aggregation in assay [2] is 36.6% (active). Further, the nuclei count in assay [2] came to 64.2%; in assay [3] it was 72.3%. Also, the results for the fluorescence slope in assay [4] and in assay [6] were -0.569 (inactive) and 0.00642 (inactive), respectively. Further, the NADPH fluorescence slope in assay [5] was 1.9e-05 (inactive).

For the compound `O=C(Cn1ccc2ccccc2c1=O)NCCC(=O)N1CCN(C(=O)c2ccco2)CC1`, the cell count in assay [1] amounted to 397. Also, the inhibition in assay [1] is -14.1% (inactive); in assay [3], 9.4% (inactive); in assay [7] it was -0.7% (inactive); in assay [8], 6.13% (inactive). The inhibition of aggregation in assay [2] was 11.3% (inactive). Further, the nuclei count in assay [2] was 98.1%; in assay [3], 97.8%. Also, the values for the fluorescence slope in assay [4] and in assay [6] were -0.503 (inactive) and 0.00733 (inactive), respectively. Moreover, the NADPH fluorescence slope in assay [5] was 0.000132 (inactive).

Regarding `COc1cccc(Nc2nc(=O)[nH]nc2C)c1`, the cell count in assay [1] turned out to be 372. Also, the inhibition in assay [1] is -0.7% (inactive); in assay [3] it was -23.9% (inactive); in assay [7] it was 16.9% (inactive); in assay [8], 22.7% (inactive). For the same compound, the inhibition of aggregation in assay [2] is -14.2% (inactive). Moreover, the results for the nuclei count in assay [2] and in assay [3] were 106% and 103%, respectively. Besides, the fluorescence slope in assay [4] is -0.572 (inactive); in assay [6], 0.00575 (inactive). In assay [5], the NADPH fluorescence slope was -4.1e-05 (inactive).

In the case of `CC(=O)Oc1ccc(CCC(C)OC(C)=O)cc1` (centres undefined), in assay [1], the cell count worked out at 634. In addition, the inhibition was -2.9% (inactive) in assay [1], -0.1% (inactive) in assay [3], 14.9% (inactive) in assay [7] and 12.9% (inactive) in assay [8]. For the same compound, the inhibition of aggregation in assay [2] was -2.2% (inactive). In addition, the figures for the nuclei count in assay [2] and in assay [3] were 100% and 84%, respectively. Further, the fluorescence slope in assay [4] is -0.518 (inactive); in assay [6], 0.00491 (inactive). In addition, in assay [5], the NADPH fluorescence slope was -5.9e-05 (inactive).

As to `O=C(Nc1nnc(C2CCCCC2)s1)c1cccs1`, in assay [1], the cell count was found to be 511. Moreover, the inhibition was -8.1% (inactive) in assay [1], -77.2% (inactive) in assay [3], -37.9% (inactive) in assay [7] and -113% (inactive) in assay [8]. In assay [2], the inhibition of aggregation was -2.9% (inactive). Moreover, the nuclei count in assay [2] was 108%; in assay [3] it was 121%. Further, the fluorescence slope is -0.437 (inactive) in assay [4] and 0.00416 (inactive) in assay [6]. Besides, in assay [5], the NADPH fluorescence slope is -2.3e-05 (inactive).

On to `Cc1cnc(-c2nnc(N(C)C(=O)C3CCOC3)s2)cn1` (centres undefined), for which the cell count in assay [1] was determined as 340. The inhibition is -12.1% (inactive) in assay [1], 41.6% (inactive) in assay [3], -2.32% (inactive) in assay [7] and -11.8% (inactive) in assay [8]. In addition, the inhibition of aggregation in assay [2] was 26.6% (inactive). The nuclei count stood at 79% in assay [2] and 88.5% in assay [3]. Besides, the fluorescence slope is -0.552 (inactive) in assay [4] and 0.00481 (inactive) in assay [6]. In addition, the NADPH fluorescence slope in assay [5] is -6.2e-06 (inactive).

In the case of `CC(=O)NC1=NC(=O)/C(=C/N2CCCCC2)S1`, in assay [1], the cell count is 391. Besides, the inhibition in assay [1] was -4.7% (inactive); in assay [3], -11.8% (inactive); in assay [7] it was 21.1% (inactive); in assay [8], 16.4% (inactive). The inhibition of aggregation in assay [2] was 1.3% (inactive). Further, the nuclei count in assay [2] was found to be 105%; in assay [3] it was 103%. Further, the fluorescence slope in assay [4] is -0.459 (inactive); in assay [6], 0.00493 (inactive). Also, in assay [5], the NADPH fluorescence slope was -3.8e-05 (inactive).

`COc1ccc(CN2C(=O)CN=C2Nc2ccc(C)cc2C)cc1`: the cell count in assay [1] is 809. In addition, the inhibition in assay [1] is -7.5% (inactive); in assay [3], -3.6% (inactive); in assay [7] it was 16.8% (inactive); in assay [8] it was 23% (inactive). Besides, the inhibition of aggregation in assay [2] was -10.3% (inactive). Besides, the nuclei count in assay [2] was 122%; in assay [3], 95.6%. For the same compound, the fluorescence slope in assay [4] is -0.555 (inactive); in assay [6], 0.00584 (inactive). Further, the NADPH fluorescence slope in assay [5] is 6.9e-05 (inactive).

On to `O=C(CCNC(=O)Cn1ccc2ccccc2c1=O)NCCN1CCc2ccccc2C1`, for which the cell count in assay [1] is 337. Besides, the inhibition is 0.5% (inactive) in assay [1], -26.8% (inactive) in assay [3], -3.36% (inactive) in assay [7] and 11.4% (inactive) in assay [8]. Besides, the inhibition of aggregation in assay [2] is 16.2% (inactive). Also, the nuclei count was 77.2% in assay [2] and 111% in assay [3]. For the same compound, the fluorescence slope in assay [4] is -0.474 (inactive); in assay [6] it was 0.00569 (inactive). For the same compound, the NADPH fluorescence slope in assay [5] is -0.000226 (inactive).

As to `CCCC1(C(=O)OCC)NC(c2ccc(N(C)C)cc2)C2C(=O)N(c3ccccc3)C(=O)C21` (centres undefined), the cell count in assay [1] is 468. Further, the inhibition in assay [1] is -0.5% (inactive); in assay [3], -15.1% (inactive); in assay [7] it was 8.02% (inactive); in assay [8] it was 20.7% (inactive). In assay [2], the inhibition of aggregation is 4.8% (inactive). In addition, the figures for the nuclei count in assay [2] and in assay [3] were 92.4% and 95%, respectively. Moreover, the fluorescence slope in assay [4] is -0.465 (inactive); in assay [6], 0.0068 (inactive). In assay [5], the NADPH fluorescence slope is -6.2e-05 (inactive).

`COC(=O)C1=C(C)NC(=O)C1(NC(=O)CN1CCCC1=O)C(F)(F)F` (centres undefined): in assay [1], the cell count is 879. Further, the inhibition in assay [1] is 3.6% (inactive); in assay [3], -79.8% (inactive); in assay [7] it was 9.49% (inactive); in assay [8], 21.7% (inactive). The inhibition of aggregation in assay [2] is 6.7% (inactive). Besides, the nuclei count in assay [2] was found to be 106%; in assay [3], 133%. The values for the fluorescence slope in assay [4] and in assay [6] were -0.435 (inactive) and 0.00621 (inactive), respectively. Moreover, the NADPH fluorescence slope in assay [5] is -7.2e-05 (inactive).
